Laboratory results reported in ChEMBL document CHEMBL5150059, “Transcriptional Inhibition of MicroRNA miR-122 by Small Molecules Reduces Hepatitis C Virus Replication in Liver Cells” (J Med Chem, 2022).
pEC50, pKd: −log10 of the molar value. Activity calls are given as the source filed them. The rule behind the calls is not given here.

Legend:
microRNA 122 [1] = assay: Inhibition of miR-122 in human Huh-7 cells expressing renilla luciferase gene assessed as relative luciferase unit after 48 hrs by dual luciferase assay relative to control; type: cell-based; design: concentration or dose not given beside the values
Method in brief: (§1)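 Huh7-miR122 stable line (miR-122 site in the Renilla luciferase 3′ UTR, kept in 500 μg/mL G418), seeded 15,000/well. After overnight incubation, treated 48 h with compound or DMSO (0.1% final) in triplicate. Renilla and firefly read by dual luciferase; Renilla normalized to firefly. Dose–response used for EC50.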

[2] = Binding affinity to recombinant C-terminal His-tagged […] (147 to 377 residues) (unknown origin) expressed in Escherichia coli by spectrofluorometer analysis; design: species or system Homo sapiens
Method in brief: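 His-tagged HNF4α ligand-binding domain (aa 147–377) expressed and purified from E. coli. 200 nM protein in PBS pH 7.4 titrated with increasing compound at 25 °C. Intrinsic Trp/Tyr fluorescence read at 330 nm (excitation 280 nm), corrected for buffer and ligand alone. Intensity change versus concentration fitted to Hill equation for KD. Two independent experiments.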

Huh-7 [3] = assay: Inhibition of pGL3-miR-122 (unknown origin) promotor activity transfected in Huh-7 cells harboring AP-1 mutant assessed as reduction in luciferase activity at 25 uM after 48 hrs by Bright-glo luciferase assay; type: cell-based
Method in brief: (§2)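 Huh7 cells transfected 3 h with pGL3-miR122 promoter–firefly reporter, parent or with transcription-factor site mutated/deleted. Then treated 48 h with 25 μM compound or 0.1% DMSO, in triplicate. Read by Bright-Glo luminescence; XTT viability assayed in parallel. Luminescence divided by viability, normalized to DMSO per reporter. Three independent experiments.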

microRNA 122 [4] = assay: Inhibition of miR-122 in human Huh-7 cells assessed as reduction in E-cadherin expression at 25 uM incubated for 48 hrs by Western blot analysis; type: cell-based
Method in brief: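 Huh7 cells treated 48 h at 37 °C with compound or DMSO (0.1% final), then lysed and run on 10% SDS-PAGE. Transferred to PVDF, blocked in 5% BSA/TBST. Probed overnight at 4 °C with anti-E-cadherin or anti-GAPDH (1:1000), then HRP anti-rabbit (1:2500), and detected by chemiluminescence. GAPDH used as internal control.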

Huh-7 [5] = assay: Inhibition of pGL3-miR-122 (unknown origin) promotor activity transfected in Huh-7 cells harboring HNF1alpha mutant assessed as reduction in luciferase activity at 25 uM after 48 hrs by Bright-glo luciferase assay; type: cell-based; method in brief: as §2
microRNA 122 [6] = assay: Inhibition of miR-122 in human Huh-7 cells assessed as reduction in mature miR-122 levels at 25 uM after 48 hrs by RT-qPCR analysis; type: cell-based
Method in brief: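 Huh7 cells treated 48 h with 25 μM compound or 0.1% DMSO, then total RNA isolated. 15 ng reverse-transcribed with TaqMan miRNA RT primers for miR-122 or RNU19. TaqMan qPCR run over 40 cycles in triplicate. Relative level from 2^−ΔΔCt versus RNU19 and DMSO. Three independent experiments.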

Hepatitis C virus = assay: Antiviral activity against HCV infected in human Huh7.5 cells assessed as reduction in viral RNA expression at 10 uM pretreated for 1 hr followed by viral infection and measured after 48 hrs by RT-qPCR analysis; type: functional, Hepacivirus hominis; design: scale not given: the % may be the effect or the level left; conditions: time 49 hrs
Method in brief: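 Huh7.5 cells pretreated 1 h with compound (10 μM) or DMSO, then infected with HCV (MOI 0.5) in compound-containing DMEM; medium replaced with compound medium at 5 h post-infection. At 48 h post-infection, RNA extracted. HCV and 18S RNA copy numbers quantified by RT-qPCR against standards. HCV RNA normalized to 18S, then to DMSO control.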

HEK293 = assay: Inhibition of […] (unknown origin) transfected in HEK293 cells coexpressing CYP26A1 assessed as reduction in luciferase expression at 25 uM after 48 hrs dual luciferase assay; type: cell-based; conditions: Homo sapiens
Method in brief: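 HEK293T cells (no endogenous HNF4α) co-transfected for 4 h with CYP26A1 promoter–firefly luciferase reporter, HNF4α expression plasmid and Renilla control plasmid. Then treated 48 h with 25 μM compound or DMSO (0.25% final). Read by dual luciferase assay, normalized to DMSO.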

Huh-7 [7] = assay: Inhibition of pGL3-miR-122 (unknown origin) promotor activity transfected in Huh-7 cells harboring HNF3beta mutant assessed as reduction in luciferase activity at 25 uM after 48 hrs by Bright-glo luciferase assay; type: cell-based; method in brief: as §2
Huh-7 [8] = assay: Inhibition of pGL3-miR-122 (unknown origin) promotor activity transfected in Huh-7 cells harboring HNF4alpha mutant by measuring reversal of mir-122 activity at 25 uM after 48 hrs by Bright-glo luciferase assay; type: cell-based; method in brief: as §2
microRNA 122 [9] = assay: Inhibition of miR-122 in human Huh-7 cells assessed as reduction in primary miR-122 expression at 25 uM incubated for 48 hrs by RT-qPCR analysis; type: cell-based
Method in brief: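 Huh7 cells treated 48 h with 25 μM compound or 0.1% DMSO. 50 ng total RNA reverse-transcribed with iScript. TaqMan qPCR run for pri-miR-122 and GAPDH in triplicate. Relative level from 2^−ΔΔCt normalized to GAPDH and DMSO. Three independent experiments.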

[10] = Effect on non-miR-122 pathway in human Huh-7 cells harboring psi-check empty vector assessed as increase in luminescence at 10 uM after 48 hrs by dual luciferase assay relative to control; type: functional
Method in brief: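 Huh7 cells transfected with psiCHECK-empty reporter (miR-122 site replaced by a non-targeted linker) for 2 h. Medium then replaced with compound at 10 μM or DMSO (0.1% final), in triplicate. Renilla/firefly read by dual luciferase after 48 h, normalized to DMSO. At least three independent experiments, mean ± SD.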

Huh-7 [11] = assay: Cytotoxicity against human Huh-7 cells assessed as reduction in cell viability at 10 to 25 uM after 48 hrs by XTT assay; type: toxicity, cell-based; conditions: huh-7, 48 h, dose 10-25 µM
Method in brief: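 Huh7 cells given compound for 48 h, then XTT reagent activated with menadione. Absorbance at 450 nm minus 630 nm read immediately and after 4 h; viability taken as the difference between the two readings.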

Huh-7 [12] = assay: Inhibition of pGL3-miR-122 (unknown origin) promotor activity transfected in Huh-7 cells harboring HNF6 mutant assessed as reduction in luciferase activity at 25 uM after 48 hrs by Bright-glo luciferase assay; type: cell-based; method in brief: as §2
microRNA 122 [13] = assay: Inhibition of miR-122 in human Huh-7 cells expressing renilla luciferase gene after 48 hrs by dual luciferase assay; type: cell-based; method in brief: as §1
Renilla = assay: Inhibition of recombinant renilla luciferase at 10 uM using coelenterazine as substrate incubated for 10 mins by luminescence based microplate reader analysis relative to control; values are per cent of control
Huh-7 [14] = assay: Inhibition of pGL3-miR-122 (unknown origin) promotor activity transfected in human Huh-7 cells at 25 uM after 48 hrs by Bright-glo luciferase assay; type: cell-based; method in brief: as §2

SMILES	Activity (microRNA 122 [1])	residual activity (Renilla)	other results
COc1cc(C)c(C(C)C)cc1S(=O)(=O)Nc1ccccc1	47%		
COc1cc(C)c(C(C)C)cc1S(=O)(=O)n1cccc1	29%		
COc1cc(C)c(C(C)C)cc1S(=O)(=O)N(C)c1ccccc1C	104%	100%	pKd [2]: 6.36; inhibition (Huh-7 [3]): Active; inhibition (microRNA 122 [4]): Active; inhibition (Huh-7 [5]): Active; inhibition (microRNA 122 [6]): 38%; Activity (Hepatitis C virus): 88%; inhibition (HEK293): 50%; inhibition (Huh-7 [7]): Active; inhibition (Huh-7 [8]): 64%; inhibition (microRNA 122 [9]): 59%; Activity [10]: 90%; Activity (Huh-7 [11]): Non-Toxic; inhibition (Huh-7 [12]): Active; pEC50 (microRNA 122 [13]): 4.96; Activity (Huh-7 [14]): Active
COc1cc(C)c(C(C)C)cc1S(=O)(=O)n1ccc2ccccc21	55%	94%	
COc1cc(C)c(C(C)C)cc1S(=O)(=O)n1cnc(-c2ccccc2)c1	35%		
COc1cc(C)c(C(C)C)cc1S(=O)(=O)N(C)c1cccc(C)c1C	80%	93%	Activity [10]: 225%
COc1cc(C)c(C(C)C)cc1S(=O)(=O)N(C)c1ccc(C)cc1	82%	100%	Activity [10]: 218%
COc1cc(C)c(C(C)C)cc1S(=O)(=O)n1cnc([N+](=O)[O-])c1	61.1%	67%	
CCc1nccn1S(=O)(=O)c1cc(C(C)C)c(C)cc1OC	40%		
CCNS(=O)(=O)c1cc(C(C)C)c(C)cc1OC	42%		
C#CCOc1cc(C)c(C(C)C)cc1S(=O)(=O)n1cnc(C)c1	50%	97%	
COc1cc(C)c(C(C)C)cc1S(=O)(=O)n1ccc(C)n1	44%		
COc1cc(C)c(C(C)C)cc1S(=O)(=O)N(C)C	42%		
COc1cc(C)c(C(C)C)cc1S(=O)(=O)Nc1ccccn1	88%	8%	
COc1cc(C)c(C(C)C)cc1S(=O)(=O)n1cnc2ccccc21	75%	45%	
COc1cc(C)c(C(C)C)cc1S(=O)(=O)Nc1ccccc1C	32%		
COc1cc(C)c(C(C)C)cc1S(=O)(=O)n1cnc(C)c1	100%	80%	Activity [10]: 127%

SMILES	Activity (microRNA 122 [1])	residual activity (Renilla)	other results
COc1cc(C)c(C(C)C)cc1S(=O)(=O)N(C)c1cccc(C)n1	107%	100%	Activity [10]: 117%
COc1cc(C)c(C(C)C)cc1S(=O)(=O)n1cnc(Cl)c1Cl	4%		
COc1cc(C)c(C(C)C)cc1S(=O)(=O)n1cc(C)cn1	32%		
COc1cc(C)c(C(C)C)cc1S(=O)(=O)N(C)c1cc(C)ccc1C	77%	100%	Activity [10]: 245%
COc1cc(C)c(C(C)C)cc1S(=O)(=O)N(C)c1ncccc1C	64%	100%	Activity [10]: 87%
Cc1ccc([N+](=O)[O-])cc1S(=O)(=O)n1c(C)nc2ccccc21			pKd [2]: 6.08; inhibition (HEK293): 50%
COc1cc(C)c(C(C)C)cc1S(=O)(=O)Nc1cccc(C)n1	89%	2%	
COc1cc(C)c(C(C)C)cc1S(=O)(=O)Nc1ncccc1C	135%	17%	
CCOc1cc(C)c(C(C)C)cc1S(=O)(=O)n1cnc(C)c1	74%	70%	
COc1cc2c(cc1S(=O)(=O)n1cnc(C)c1)CCCC2	33.3%		
COc1cc(C)c(C(C)C)cc1S(=O)(=O)N(C)c1cccc(C)c1	122%	78%	Activity [10]: 103%
COc1cc(C)ccc1S(=O)(=O)n1cnc(C)c1	24%	80%	
COc1cc(C)c(C)cc1S(=O)(=O)n1cnc(C)c1	32%		
COc1cc(C)c(C(C)C)cc1S(=O)(=O)n1ccc(C)c1	57%	87%	
COc1cc(C)c(C(C)C)cc1S(=O)(=O)n1ccnc1	33%		
COc1cc(C)c(C(C)C)cc1S(=O)(=O)N(C)c1ccccn1	89%	100%	Activity [10]: 88%
